Measured values taken from ChEMBL document CHEMBL4038344, “Novel Diarylurea Based Allosteric Modulators of the Cannabinoid CB1 Receptor: Evaluation of Importance of 6-Pyrrolidinylpyridinyl Substitution” (J Med Chem, 2017).
Activity calls are given as the source filed them. The calls are words filed in the database; no cut-off is given here.

How the values were obtained:
[1] = molecular target: T1, Cannabinoid receptor 2 (Homo sapiens, UniProt P34972); assay: (§1) Agonist activity at human CB2 receptor expressed in CHO cells co-expressing Galpha16 assessed as increase in calcium mobilization at 10 uM measured at 1 sec interval for 90 secs by calcium-5 dye based FLIPR assay relative to CP55,940; type: functional, cell-based
Summary of the method: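 CB2 agonist screen in stable human CB2-CHO-RD-HGA16 cells. Cells were Calcium 5 dye-loaded for 45 min at 37 °C in HBSS/HEPES/probenecid buffer, pH 7.4, and pretreated with vehicle. FLIPR Tetra then added compound at a single concentration. Fluorescence (485/525 nm) was expressed as % of CP55,940 Emax.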

[2] = molecular target: T1, Cannabinoid receptor 2; assay: as §1, with “Antagonist” for “Agonist”, “inhibition of CP55,940-induced” for “increase in”, “uM preincubated for 15 mins followed by CP55,490 addition” for “uM”; type: functional, cell-based
[3] = molecular target: T2, Cannabinoid receptor 1 (Homo sapiens, UniProt P21554); assay: Agonist activity at human CB1 receptor expressed in CHO cells co-expressing Galpha16 assessed as increase in calcium mobilization at 10 uM measured at 1 sec interval for 90 secs by calcium-5 dye based FLIPR assay relative to CP55,940; type: cell-based; conditions: 0.025 h
[4] = system: Liver; assay: (§2) Half life in rat liver microsomes in presence of NADPH by LC-MS/MS analysis; type: ADME, microsome; conditions: microsomes
Summary of the method: (§3)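 Compound was incubated at 37 °C with rat liver microsomes (0.5 mg/mL protein) in 100 mM potassium phosphate, pH 7.4, with 1 mM NADPH. Samples were taken at 0, 5, 15, 30 and 45 min and quenched 1:1 with ice-cold stop solution containing labetalol. Half-life and clearance are mean ± SD of two independent experiments.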

[5] = system: Liver; assay: Clearance in rat liver microsomes in presence of NADPH by LC-MS/MS analysis; type: ADME, microsome; summary of the method: as §3
[6] = molecular target: T1, Cannabinoid receptor 2; assay: Antagonist activity at human CB2 receptor expressed in CHO cells co-expressing Galpha16 assessed as inhibition of CP55,940-induced calcium mobilization preincubated for 15 mins followed by CP55,490 addition measured at 1 sec interval for 90 secs by calcium-5 dye based FLIPR assay; type: functional, cell-based
[7] = molecular target: Cannabinoid receptor 1 (Mus musculus, UniProt P47746); assay: Allosteric modulation of CB1 receptor in CD-1 mouse cerebellar membranes assessed as inhibition of CP55,940-induced [35S]GTPgammaS binding after 60 mins; type: functional, cell membranes, Cerebellum, Membrane
Summary of the method: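 They were preincubated 10 min with adenosine deaminase (3 U/ml) in buffer containing 1 mg/ml BSA, then incubated 60 min at 30 °C with 30 µM GDP, 0.1 nM [35S]GTPγS, 100 nM CP55,940 and compound (0.1% DMSO). Nonspecific binding was measured with 30 µM GTPγS. Read-out was filtration.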

[8] = molecular target: Cannabinoid receptor 1 (Rattus norvegicus, UniProt P20272); assay: Allosteric modulation of CB1 receptor in rat cerebellar membranes assessed as inhibition of CP55,940-induced [35S]GTPgammaS binding; type: functional, cell membranes, Cerebellum, Membrane
[9] = as §2; type: ADME, microsome; conditions: liver microsomes; summary of the method: as §3
[10] = system: Rattus norvegicus; assay: Reduction in cocaine-induced reinstatement of cocaine seeking behavior in Sprague-Dawley rat at 30 mg/kg pretreated for 10 mins followed by cocaine treatment on day following last extinction session; type: functional, organism-based
Summary of the method: (§4)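 Adult male Sprague-Dawley rats (280-300 g) with jugular catheters self-administered cocaine (0.75 mg/kg/infusion, FR1 rising to FR5) in 2-hr daily sessions for 14 days, followed by extinction. On the day after the last extinction session, compound was given 10 min before a cocaine prime (10 mg/kg i.p.). Active lever presses were counted over the 2-hr reinstatement session.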

[11] = system: Rattus norvegicus; assay: Reduction in cocaine-induced reinstatement of cocaine seeking behavior in Sprague-Dawley rat at 10 mg/kg pretreated for 10 mins followed by cocaine treatment on day following last extinction session; type: functional, organism-based; summary of the method: as §4
[12] = molecular target: T2, Cannabinoid receptor 1; assay: PAM antagonist activity at human CB1 receptor expressed in CHO cells co-expressing Galpha16 assessed as inhibition of CP55,940-induced calcium mobilization up to 100 nM preincubated for 15 mins followed by CP55,490 addition measured at 1 sec interval for 90 secs by calcium-5 dye based FLIPR assay; type: functional, cell-based
[13] = molecular target: Cannabinoid receptor 1 (Mus musculus) (UniProt P47746); assay: PAM antagonist activity at CB1 receptor in CD-1 mouse cerebellar membranes assessed as inhibition of CP55,940-induced [35S]GTPgammaS binding after 60 mins; conditions: Cerebellum, Membrane
[14] = molecular target: Cannabinoid receptor 1 (Mus musculus) (UniProt P47746); assay: PAM antagonist activity at CB1 receptor in CD-1 mouse cerebellar membranes assessed as increase in [3H]CP55,940 binding after 90 mins relative to control; set-up: scale not given: the % may be the effect or the level left; conditions: Cerebellum, Membrane

T1 sequence (P34972 whole entry): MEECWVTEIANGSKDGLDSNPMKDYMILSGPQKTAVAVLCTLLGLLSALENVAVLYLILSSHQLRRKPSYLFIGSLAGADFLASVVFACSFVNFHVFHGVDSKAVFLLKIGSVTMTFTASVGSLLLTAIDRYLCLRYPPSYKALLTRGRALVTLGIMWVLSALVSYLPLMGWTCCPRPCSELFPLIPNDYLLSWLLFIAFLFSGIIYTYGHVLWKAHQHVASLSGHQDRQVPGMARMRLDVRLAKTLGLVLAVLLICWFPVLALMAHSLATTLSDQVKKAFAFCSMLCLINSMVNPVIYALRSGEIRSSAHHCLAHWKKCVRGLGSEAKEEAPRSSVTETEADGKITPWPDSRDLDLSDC
T2 sequence (P21554 whole entry): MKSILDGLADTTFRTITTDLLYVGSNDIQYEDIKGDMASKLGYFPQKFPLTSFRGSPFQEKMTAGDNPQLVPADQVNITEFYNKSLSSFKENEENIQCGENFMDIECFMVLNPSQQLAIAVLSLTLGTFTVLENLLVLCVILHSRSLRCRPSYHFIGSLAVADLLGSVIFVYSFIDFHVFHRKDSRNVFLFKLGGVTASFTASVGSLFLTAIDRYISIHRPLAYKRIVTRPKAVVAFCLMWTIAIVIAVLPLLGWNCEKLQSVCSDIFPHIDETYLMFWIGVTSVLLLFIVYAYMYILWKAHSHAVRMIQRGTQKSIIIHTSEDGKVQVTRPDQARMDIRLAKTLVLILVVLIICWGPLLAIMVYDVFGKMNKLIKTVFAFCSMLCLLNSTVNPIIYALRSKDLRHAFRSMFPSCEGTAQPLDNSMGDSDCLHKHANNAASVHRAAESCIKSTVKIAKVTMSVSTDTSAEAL
Sequence of Cannabinoid receptor 1 (Mus musculus) (P47746 whole entry, looked up): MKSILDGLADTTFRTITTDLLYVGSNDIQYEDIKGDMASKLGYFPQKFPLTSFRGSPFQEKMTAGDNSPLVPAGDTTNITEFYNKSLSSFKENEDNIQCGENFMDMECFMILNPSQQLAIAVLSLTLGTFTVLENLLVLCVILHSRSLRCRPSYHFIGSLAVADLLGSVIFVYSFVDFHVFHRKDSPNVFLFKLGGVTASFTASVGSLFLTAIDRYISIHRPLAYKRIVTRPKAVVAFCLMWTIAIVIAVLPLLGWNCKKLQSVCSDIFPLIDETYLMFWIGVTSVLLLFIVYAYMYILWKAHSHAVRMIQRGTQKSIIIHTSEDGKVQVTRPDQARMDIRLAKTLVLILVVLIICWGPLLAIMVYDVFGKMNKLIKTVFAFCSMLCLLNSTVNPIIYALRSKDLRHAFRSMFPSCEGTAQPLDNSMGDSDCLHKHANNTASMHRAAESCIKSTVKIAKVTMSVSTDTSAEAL
Sequence of Cannabinoid receptor 1 (Rattus norvegicus, UniProt P20272) (P20272 whole entry): as the sequence (P47746 whole entry, looked up) above, with D95E counted along it
Sequence of Cannabinoid receptor 1 (Mus musculus, UniProt P47746) (P47746 whole entry): as the sequence (P47746 whole entry, looked up) above

Emax [1] [%]	Imax [2] [%]	Emax at 10 µM [3] [%]	SMILES	also measured
< 10	< 50	34	O=C(Nc1ccc(Cl)cc1)Nc1cccc(-c2cccnc2)c1	
< 10	< 50	15	O=C(Nc1ccc(Cl)cc1)Nc1cccc(-c2ccncc2)c1	t1/2 [4]: 41.9 min; CLH [5]: 33.1 µL/min/mg
< 10	< 50	21	O=C(Nc1ccc(Cl)cc1)Nc1cccc(-c2ccc(Cl)cc2)c1	
< 10	< 50		Cc1cccc(-c2cccc(NC(=O)Nc3ccc(Cl)cc3)c2)c1	
< 10		20	O=C(Nc1ccc(Cl)cc1)Nc1cccc(-c2ccc(Cl)c(Cl)c2)c1	IC50 [6]: > 10 µM
< 10	< 50	5	O=C(Nc1ccc(Cl)cc1)Nc1cccc(-c2ccccc2)c1	
< 10		9	O=C(Nc1ccc(Cl)cc1)Nc1cccc(-c2cncnc2)c1	IC50 [6]: 3.4 µM
< 10	< 50	10	O=C(Nc1ccc(Cl)cc1)Nc1cccc(-c2cccc(O)c2)c1	
< 10	< 50	9	O=C(Nc1ccc(Cl)cc1)Nc1cccc(-c2ccccn2)c1	
< 10	< 50	23	COc1cc(-c2cccc(NC(=O)Nc3ccc(Cl)cc3)c2)ccn1	
< 10		9	O=C(Nc1ccc(Cl)cc1)Nc1cccc(-c2ccc(F)cc2)c1	Activity [11]: Active; t1/2 [4]: > 300 min; inhibition [12]: Active; IC50 [6]: > 10 µM; CLH [5]: < 4.6 µL/min/mg; inhibition [13]: Dose-dependent effect; Activity [14]: 215%

Continued, molecule first:

SMILES	Emax [1] [%]	Imax [2] [%]	Emax at 10 µM [3] [%]	also measured
O=C(Nc1ccc(Cl)cc1)Nc1cccc(-c2ccc3ccccc3n2)c1	< 10	< 50	5	
CC(C)Oc1cccc(-c2cccc(NC(=O)Nc3ccc(Cl)cc3)c2)c1	< 10	< 50		
O=C(Nc1ccc(Cl)cc1)Nc1cccc(-c2ccc3c(c2)Cc2ccccc2-3)c1	< 10	< 50	0	
O=C(Nc1ccc(Cl)cc1)Nc1cccc(-c2c(Cl)cccc2Cl)c1	< 10	< 50	17	
O=C(Nc1ccc(Cl)cc1)Nc1cccc(-c2ccc3ccccc3c2)c1	< 10	< 50	7	
O=C(Nc1ccc(Cl)cc1)Nc1cccc(-c2cccc(-c3ccccc3)c2)c1	< 10	< 50	1	
CC(C)(C)c1cc(-c2cccc(NC(=O)Nc3ccc(Cl)cc3)c2)cc(C(C)(C)C)c1	< 10	< 50	10	
O=C(Nc1ccc(Cl)cc1)Nc1cccc(-c2cnc3ccccc3c2)c1	< 10		3	IC50 [6]: 4.1 µM
O=C(Nc1ccc(Cl)cc1)Nc1cccc(-c2cc(Cl)cc(Cl)c2)c1	< 10	< 50	16	
O=C(Nc1ccc(Cl)cc1)Nc1cccc(-c2ccc3c(c2)OCO3)c1	< 10	< 50	10	
Cc1ccnc(-c2cccc(NC(=O)Nc3ccc(Cl)cc3)c2)c1	< 10	< 50	3	
O=C(Nc1ccc(Cl)cc1)Nc1cccc(-c2ccc(-c3ccccc3)cc2)c1	< 10	< 50	0	IC50 [7]: > 10 µM
O=C(Nc1ccc(Cl)cc1)Nc1cccc(-c2ccc(F)cc2F)c1	< 10	< 50	9	
O=C(Nc1ccc(Cl)cc1)Nc1cccc(-c2ccc3occc3c2)c1	< 10	< 50	1	
CC(C)(C)c1ccc(-c2cccc(NC(=O)Nc3ccc(Cl)cc3)c2)cc1	< 10	< 50	4	
Cc1ccccc1-c1cccc(NC(=O)Nc2ccc(Cl)cc2)c1	< 10		6	IC50 [6]: > 10 µM
O=C(Nc1ccc(Cl)cc1)Nc1cccc(-c2ccc(C(=O)c3ccccc3)cc2)c1	< 10	< 50	13	
COc1cccc(-c2cccc(NC(=O)Nc3ccc(Cl)cc3)c2)n1	< 10	< 50	2	
COc1cccc(-c2cccc(NC(=O)Nc3ccc(Cl)cc3)c2)c1	< 10	< 50	13	
O=C(Nc1ccc(Cl)cc1)Nc1cccc(-c2cccc(N3CCCC3)n2)c1	< 10		28	IC50 [8]: 0.042 to 0.074 µM; half-life [9]: 13 to 13.4 min; IC50 [6]: > 10 µM; CLH [5]: 113.7 µL/min/mg; Activity [10]: Active
O=C(Nc1ccc(Cl)cc1)Nc1cccc(-c2cccc([N+](=O)[O-])c2)c1	< 10		17	IC50 [6]: > 10 µM
